High-throughput results as filed in PubChem BioAssay.
MrgX1 agonist – agonists of human MrgX1 receptor; Q96LB2; MrgX1-HEK293 cells, Fluo-4 calcium fluorescence, agonist mode; hits give high values; 310,000 compounds, 0.44% hits; B-score at 10 µM;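 active = calcium response B-score plate-corrected fluorescence ratio at least 3 library SD, with starting fluorescence B-score inside 5 SD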
Target sequence (Q96LB2 whole entry, looked up): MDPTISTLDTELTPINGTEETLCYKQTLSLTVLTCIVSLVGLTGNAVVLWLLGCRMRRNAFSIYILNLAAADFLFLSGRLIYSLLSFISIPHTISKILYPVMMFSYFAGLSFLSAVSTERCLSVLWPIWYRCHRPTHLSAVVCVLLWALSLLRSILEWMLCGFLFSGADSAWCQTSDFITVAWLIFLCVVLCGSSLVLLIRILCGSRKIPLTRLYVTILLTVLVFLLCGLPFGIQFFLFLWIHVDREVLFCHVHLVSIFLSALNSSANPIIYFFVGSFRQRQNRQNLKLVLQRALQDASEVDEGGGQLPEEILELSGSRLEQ
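Material: MrgX1-expressing HEK293 cells; input: 15,000 cells per well; doses: test compound given as first of three sequential additions; schedule: overnight plating before 1 h dye loading; technique: Fluo-4 NW calcium-flux fluorescence, kinetic read; evaluation: baseline-normalised fluorescence change ratio, B-scored; control set: plate-wise positive and negative controls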
RGS4 pot – potentiators or activators of RGS4; HEK293 M3R/inducible RGS4, carbachol calcium flux Fluo4; hits give low values; B-score at 10 µM; 310,000 compounds, 0.92% hits; AID 463111;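 active = B-score of the integrated calcium signal more than 4 SD below the library mean, with starting fluorescence not abnormally high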;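 note: negative B-score means reduced calcium response which marks RGS4 activation or potentiation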
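System: HEK293 FlpIn-TREx cells, stable M3R, doxycycline-inducible RGS4. Timing: overnight RGS4 induction, 30 min dye load 37 °C, 20 min compound RT. Also added: carbachol, ECmax concentration. Measured by: Fluo4 fluorescence kinetic imaging of calcium. Evaluation: integrated calcium ratio converted to B score.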
MrgX1 allo act – allosterically activates human MrgX1 receptor signaling | MrgX1-HEK293, Fluo-4 calcium flux, FDSS; hits give high values | B-score at 10 µM | 310,000 compounds, 0.63% hits;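 active = plate-corrected calcium response at least 3 library SD above typical, normal starting fluorescence, not activating the receptor alone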;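 note: compound read alongside a low EC10 to EC30 dose of BAM8-22 agonist; peak minus trough fluorescence over baseline measured at the second addition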
MrgX1 antagonist – human MrgX1 receptor antagonism, primary screen; MRGX1-HEK293 calcium flux, Fluo-4, BAM8-22 antagonism; hits give low values; B-score at 10 µM; 310,000 compounds, 1.3% hits;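 active = calcium-response B-score plate-corrected more than 3 library SD below zero, starting fluorescence within 5 deviations, no agonist response on first addition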;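 note: peak minus trough fluorescence over baseline after final BAM8-22 challenge near maximal dose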
RGS4 inh – inhibitors of human RGS4; P49798; HEK293 M3R/RGS4 inducible, Fluo-4 calcium flux; hits give high values; triggered by carbachol at its EC20; B-score at 10 µM; 310,000 compounds, 0.45% hits;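 active = B-score, a plate-corrected calcium signal, over three deviations above library mean, with baseline fluorescence within five deviations of library mean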;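 note: RGS4 expression induced by doxycycline in cells with stable M3 receptor; B-score is computed from the integrated fluorescence ratio over baseline after carbachol; higher B-score means a larger calcium signal and so more RGS4 inhibition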
Target sequence (P49798 whole entry, looked up): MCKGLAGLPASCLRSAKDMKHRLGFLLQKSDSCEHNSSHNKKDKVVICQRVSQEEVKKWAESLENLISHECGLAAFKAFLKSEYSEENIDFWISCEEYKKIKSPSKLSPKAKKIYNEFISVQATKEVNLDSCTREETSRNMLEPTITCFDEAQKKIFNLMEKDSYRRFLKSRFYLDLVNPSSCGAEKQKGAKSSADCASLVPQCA
RGS4 activ val – RGS4 activation, validation assay; shares compounds with RGS4 pot; HEK293 M3R/RGS4 inducible, carbachol calcium flux Fluo4; inhibition, % at 10 µM; 1,100 compounds, 89% hits;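 active = inhibition above 3 SD of the buffer control wells, cut at about 41% in these data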;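 note: signal is the integrated peak-minus-minimum Fluo4 fluorescence over baseline ratio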
RGS4 act ctr – counter-screen for RGS4 activators: effect in non-induced cells. shares compounds with RGS4 pot. HEK293 M3R non-induced RGS4, Fluo4 calcium flux; after carbachol challenge at its EC90. inhibition, % at 10 µM. 1,100 compounds, 82% hits. AID 602283;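 active = inhibition exceeding 3 SD of buffer-only control wells, cut at about 26% in these data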;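 note: percent drop in integrated peak-minus-baseline over baseline Fluo4 ratio after carbachol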
RGS4 inh valid – validation of RGS4 inhibitors; shares compounds with RGS4 inh; HEK293 M3R/RGS4, carbachol calcium Fluo-4 fluorescence; carbachol added at its EC20; 0 = buffer wells, 100 = carbachol control; 1,700 compounds, 65% hits; calcium response, % at 10 µM;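 active = duplicate-averaged calcium response above the buffer-only control mean plus 5 SD of those controls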;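 note: integrated fluorescence ratio F max minus min over baseline F0; higher response in RGS4-induced cells means RGS4 inhibition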
RGS4 uninduced – non-induced cell nonspecific activity of RGS4 inhibitors; shares compounds with RGS4 inh; HEK293 M3R non-induced, carbachol calcium Fluo-4; submaximal (EC20) carbachol stimulus; buffer wells 0%, carbachol control wells 100%; activity (percent), % at 10 µM; 1,900 compounds, 20% hits; AID 493000; call rule not given here;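 note: RGS4 induction absent so cells express M3R without RGS4; higher means more calcium signal and flags a non-specific hit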
RGS4 inh ctr2 – signal in non-induced cells without carbachol, RGS4 inhibitor counter-screen; calcium response (agonist-mode artifact), % at 10 µM; shares compounds with RGS4 inh; 1,900 compounds, 22% hits; HEK293 M3R/RGS4 non-induced, Fluo-4 calcium, no carbachol; normalised: buffer wells 0%, carbachol wells 100%;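 active = duplicate-averaged calcium rise in uninduced cells above buffer wells' mean plus 5 SD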
MrgX1 ag confirm – reconfirmed activator of human MrgX1 receptor signaling. MrgX1-HEK293, Fluo-4 calcium fluorescence, FDSS. shares compounds with MrgX1 agonist. 600 compounds, 78% hits. activation, % at 10 µM;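 active = calcium signal rise, corrected for plate position, at least 3 library SD high, with starting brightness within 5 such deviations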
HEK293 Ca flux – activity in parental HEK293 cells lacking MrgX1; shares compounds with MrgX1 antagonist; Fluo-4 calcium fluorescence, FDSS; fluorescence ratio F(max-min)/F0 at 10 µM; 4,000 compounds, 2% hits;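 active = duplicate-averaged calcium fluorescence ratio at least three times the standard deviation of buffer wells, a nonspecific response in parental cells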
HEK293 Ca counter – activity in parental HEK293 cells without MrgX1; shares compounds with MrgX1 antagonist; parental HEK293 calcium flux, Fluo-4 fluorescence ratio; hits give high values; fluorescence ratio F(max-min)/F0 at 10 µM; 4,000 compounds, 0.4% hits; AID 624114;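 active = calcium fluorescence ratio, averaged over duplicates, at least 3 SD of the buffer-well ratio, meaning a nonspecific response in receptor-free cells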;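 note: untransfected parental HEK293 lacking MrgX1 used as counterscreen for MrgX1 allosteric activators; fluorescence change taken during the second addition on a kinetic imager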
HEK293 Ca cntr2 – counter-screen for MrgX1 activators: effect in parental HEK293 cells | shares compounds with MrgX1 antagonist | Fluo-4 calcium fluorescence (FDSS); hits give high values | fluorescence ratio F(max-min)/F0 at 10 µM | 4,000 compounds, 8.7% hits;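 active = calcium fluorescence ratio at least three times the spread of buffer wells, meaning a non-specific response in parental cells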
* marks the source's active call; other numbers are inactive results; i = inactive; nt = no result shown. In the library only some 3.5% were active in any assay of this set; here they are far more common.

SMILES	MrgX1 agonist	RGS4 pot	MrgX1 allo act	MrgX1 antagonist	RGS4 inh	RGS4 inh valid	RGS4 uninduced	RGS4 inh ctr2	others
CC(=O)N1CC(=O)Nc2ccc(Br)cc2C1c1ccc(F)cc1 (stereo unspecified)	i	i	i	i	i	nt	nt	nt
Cc1cc(C)cc(N2C(=O)NC(=O)/C(=C/c3cccn3-c3ccc(Cl)cc3)C2=O)c1	i	i	i	i	i	i	i	i
COc1ccc2nc(NC3=NCCN3)sc2c1	i	i	i	i	i	nt	nt	nt
CN1/C(=C\C=C\C2=[N+](C)c3ccc4ccccc4c3C2(C)C)C(C)(C)c2ccccc21	i	nt	i	i	nt	nt	nt	nt
COC(=O)C1=C(c2ccccc2)C[C@@H]2CC[C@H]1N2C(=O)NCCCOC(C)C	i	i	i	i	i	nt	nt	nt
CN(C)c1ccc(/C=C/[N+](=O)[O-])cc1	i	i	i	i	19*	54%*	i	76%*
COc1ccc(N2C(=O)NC(=O)/C(=C/c3ccc([N+](=O)[O-])s3)C2=O)cc1	i	i	i	i	6.1*	16%*	i	i
O=C1C(Cc2cnc[nH]2)NC(=S)N1c1ccccc1 (stereo unspecified)	i	i	i	i	i	nt	nt	nt
CC1CN(c2ccc([N+](=O)[O-])c3cccnc23)CC(C)N1 (stereo unspecified)	i	i	i	i	5.8*	i	i	i
Cc1ccc(N2C(=O)NC(=O)/C(=C\C=C\c3ccco3)C2=O)cc1C	i	i	i	i	22*	28%*	32%*	40%*
CN(C)[C@@H]1C(=O)C(C(N)=O)=C(O)[C@@]2(O)C(=O)C3=C(O)c4c(O)cccc4[C@@](C)(O)C3[C@H](O)C12 (stereo partly specified)	i	i	i	i	i	nt	nt	nt
COc1cccc(N2C(=O)/C(=C/c3ccc(C)o3)C(=O)NC2=S)c1	i	i	i	i	10*	93%*	33%*	20%*
CC/C(=N\N1CCCCC1)c1c(O)[nH]c(=O)[nH]c1=O	i	i	i	i	4.7*	8.5%*	i	i
Cc1cccc(NC(N)=S)c1	i	i	i	i	i	nt	nt	nt
COC(=O)C1C2c3ccccc3C(c3ccccc32)C1C(=O)OC (stereo unspecified)	i	i	i	i	i	nt	nt	nt
CCN(CC)C(=O)Cn1cc(/C=C2\C(=O)NC(=O)N(c3ccccc3F)C2=O)c2ccccc21	27*	i	i	i	6.6*	38%*	i	430%*
COc1ccc(N2C(=O)/C(=C/c3cccs3)C(=O)NC2=S)cc1	i	i	i	i	8.3*	i	i	i
CCCCn1c(=O)c(C(=O)Nc2ncccc2C)c(O)c2ccccc21	35*	-9.5*	i	i	i	nt	nt	nt	RGS4 activ val=66*;RGS4 act ctr=41*;MrgX1 ag confirm=i;HEK293 Ca flux=i;HEK293 Ca counter=i;HEK293 Ca cntr2=i
CN1C(=O)C2C[C@@]3(Br)c4ccccc4N(OOSc4ccccc4)[C@H]3N2C(=O)[C@@H]1Cc1ccccc1 (stereo partly specified)	i	i	i	i	i	nt	nt	nt
COc1ccccc1N1C(=O)NC(=O)/C(=C/c2ccc([N+](=O)[O-])s2)C1=O	i	i	i	i	i	nt	i	i
C/C1=C\[C@@H](C)C/C=C/[C@H]2[C@@H]3O[C@]3(C)[C@@H](C)[C@H]3[C@H](Cc4c[nH]c5ccccc45)NC(=O)[C@]32C(=O)/C=C/C(=O)[C@@H]1O	i	i	11*	i	11*	46%*	i	18%*
C=C1C(=O)O[C@@H]2C[C@@H](C)[C@@H]3C=CC(=O)[C@@]3(C)[C@@H](O)[C@H]12	i	i	i	i	5.2*	35%*	i	i
COc1ccc(-n2c(-c3ccc(C)cc3)nc3ccccc3c2=O)cc1	i	i	i	i	i	nt	nt	nt
CC(C)COC(=O)c1ccccc1C(=O)OCC(C)C	i	i	i	i	i	nt	nt	nt
CCOc1cc2c(cc1OCC)-n1cccc1C(c1ccc(F)cc1)NC2 (stereo unspecified)	i	i	i	i	i	nt	nt	nt
C=C(CC1CC(O)[C@]2(C)OC3CC4OC5C[C@]6(C)O[C@]7(C)CCC8OC9C[C@]%10(C)OC%11C(C)=CC(=O)OC%11CC%10OC9C[C@@H](C)C8OC7CC6O[C@]5(C)C/C=C\C4OC3CC2O1)C(=O)O (stereo partly specified)	i	i	i	i	i	i	i	i
Cc1cc([N+](=O)[O-])c(Cl)cc1NC(=O)C(C)C	i	i	i	i	i	nt	nt	nt
Cc1cc(Oc2ccc(C(F)(F)F)cc2[N+](=O)[O-])c2c3c(c(=O)oc2c1)CCC3	i	i	i	i	i	nt	nt	nt
CNc1cc(Cl)c2nonc2c1[N+](=O)[O-]	nt	i	nt	nt	17*	54%*	i	i
O=C1NC(=S)NC(=O)C1=Cc1ccc2c(c1)CCN2CCCCl	i	i	i	i	10*	42%*	i	i
